Assay outcomes as filed in PubChem BioAssay.
In the library only some 6.4% were active in any assay of this set; here they are far more common.
PLK1 PBD inh = inhibitors of human Plk1 polo box domain binding; inhibition, %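 (tested at about 20 µM)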; Plk1 PBD phosphopeptide binding, fluorescence polarization; AID 693; 97,000 compounds, 0.13% hits; P53350; in the data active means inhibition above about 34%, passing the limit was not always enough
Target sequence (P53350 whole entry, looked up, the tested form may be a part): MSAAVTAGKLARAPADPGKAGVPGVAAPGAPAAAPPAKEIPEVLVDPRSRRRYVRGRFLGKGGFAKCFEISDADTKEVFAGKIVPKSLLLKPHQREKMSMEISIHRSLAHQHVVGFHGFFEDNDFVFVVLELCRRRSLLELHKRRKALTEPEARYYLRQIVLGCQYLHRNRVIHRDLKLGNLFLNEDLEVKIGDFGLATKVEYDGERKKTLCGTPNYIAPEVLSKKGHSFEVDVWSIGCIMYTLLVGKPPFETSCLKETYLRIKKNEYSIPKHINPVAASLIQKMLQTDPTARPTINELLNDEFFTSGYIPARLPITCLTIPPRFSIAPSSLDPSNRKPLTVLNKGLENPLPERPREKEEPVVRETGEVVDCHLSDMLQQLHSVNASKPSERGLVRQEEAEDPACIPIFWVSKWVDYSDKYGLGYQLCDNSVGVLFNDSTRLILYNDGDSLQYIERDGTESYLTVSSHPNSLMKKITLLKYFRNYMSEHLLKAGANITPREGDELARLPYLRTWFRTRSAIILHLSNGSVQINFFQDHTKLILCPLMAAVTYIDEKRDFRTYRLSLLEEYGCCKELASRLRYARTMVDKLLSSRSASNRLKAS
PostGolgi yeast = growth inhibition of a yeast mutant, post-Golgi transport screen; post-Golgi transport phenotypic cell assay; inhibition, % at 10 µM; 98,000 compounds, 0.9% hits;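 further: yeast cells grown in 1536-well plates; yeast grown about 18 h at 30C before absorbance read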
PLK1 kinase inh = inhibitors of human PLK1 kinase. recombinant PLK1 kinase, TR-FRET peptide phosphorylation. inhibition, % at 10 µM. 97,000 compounds, 0.53% hits;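 active means inhibition of 50% or more in the single-concentration screen; inactive means inhibition below 50%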
PostGolgi ctrl = yeast control strain growth, post-Golgi counter-screen; efflux-deficient yeast background strain, growth absorbance A615, 16 h; inhibition, % at 10 µM; 98,000 compounds, 5% hits
EphB4 ephrin blk = blocks human EphB4 binding to ephrin-B2; inhibition, % at 7 µM; 97,000 compounds, 0.15% hits; P54760; EphB4 LBD / TNYL-RAW-Alexa532 peptide, fluorescence polarization; AID 720;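 active means inhibition above the screen-wide mean inhibition plus 3 SD, cut at about 15% in these data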
HIV Rev-RRE inh = inhibitors of HIV-1 Rev-RRE RNA interaction; 97,000 compounds, 0.79% hits; AID 704; Rev peptide-RRE RNA binding, FRET; inhibition, % at 8 µM;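 active means inhibition above the screen-wide mean plus 3 SD, cut at about 35% in these data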
Target sequence (P05866 whole entry, looked up): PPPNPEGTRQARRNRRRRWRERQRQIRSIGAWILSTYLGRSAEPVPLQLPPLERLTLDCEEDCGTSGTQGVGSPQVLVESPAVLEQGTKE
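Assay system: Rev peptide and RRE RNA, both fluorescently labelled; times: 5 min preincubation and 15 min binding, 25 °C; detection: FRET, ex 480 nm, em 540 and 671 nm; read-out basis: % inhibition from 671/540 nm acceptor-to-donor ratio, scaled between controls; benchmarks: DMSO low control, neomycin B high control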
PLK1 inh conf = confirmation of human PLK1 kinase inhibitors | 210 compounds, 20% hits | shares compounds with PLK1 kinase inh | recombinant PLK1 kinase, TR-FRET peptide phosphorylation | inhibition, % at 10 µM;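 active means inhibition at or above 50% in each of two repeat confirmation tests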
Plk1 interf = interferes with the Plk1 assay readout, not true inhibition | shares compounds with PLK1 kinase inh | Plk1 TR-FRET assay interference, compound added post-reaction | inhibition (interference), % at 10 µM | 210 tested, under 10 active | AID 756;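 active means both duplicate runs show 50% or greater inhibition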
Large screens that a line does not name were inactive (follow-up assays come after a bar, where shown); [ ] = dose if it differs, or a comment. Unless noted, no stated cut-off is given here; in the data, active means inhibition above about 30%; inactive means the rest.

Cc1cc2c(C(F)(F)F)cc(=O)oc2c2c1NCCC2	HIV Rev-RRE inh 130[fluorescence artefact?]
O=C(Nc1cccc(C(F)(F)F)c1)c1cccn(Cc2ccc3c(c2)OC(F)(F)O3)c1=O	PostGolgi ctrl 32
O=c1cc(C(F)(F)F)c2cc3c4c(c2o1)CCCN4CCC3	HIV Rev-RRE inh 132[fluorescence artefact?]
Nc1c(C(=O)NCCN2CCOCC2)c2nc3ccccc3nc2n1Cc1ccco1	HIV Rev-RRE inh 45
Nc1c(C(=O)NCCc2ccccc2)c2nc3ccccc3nc2n1CCN1CCOCC1	PostGolgi yeast 50, PostGolgi ctrl 40
CCC(=O)N1N=C2C3CCN(CC3)C2C1c1ccccc1 (stereo unspecified)	none
CCC(C)OC(=O)c1c(N)n(Cc2cccs2)c2nc3ccccc3nc12 (stereo unspecified)	PostGolgi ctrl 50
Cc1ccc(-n2nc(C)c(C3C(C#N)=C(N)Oc4c3c(=O)oc3ccccc43)c2Cl)cc1 (stereo unspecified)	PostGolgi ctrl 39
CC(C)CCNC(=O)c1c(N)n(CC2CCCO2)c2nc3ccccc3nc12 (stereo unspecified)	PostGolgi ctrl 57
CCOc1cc2[nH]c(=S)n(CCCC(=O)N3CCC4(CC3)OCCO4)c(=O)c2cc1OCC	PostGolgi ctrl 39
Cc1ccc(NP(=O)(Oc2ccccc2F)Oc2ccccc2F)cc1	PostGolgi ctrl 36
Cc1ccc(-c2nc3ccccc3c(=O)n2-c2ncccc2C)cc1	none
CCC(=O)c1cn(Cc2ccccc2C#N)c2ccccc12	PostGolgi ctrl 31
COc1ccc2[nH]c(C)c(CCN3CCC(=O)C(C)C3C)c2c1 (stereo unspecified)	PLK1 kinase inh 83 | PLK1 inh conf inactive | Plk1 interf inactive
Nc1c(C(=O)OCc2ccccc2)c2nc3ccccc3nc2n1Cc1cccs1	none
COc1ccc(CCNC(=O)c2c(N)n(CCN3CCOCC3)c3nc4ccccc4nc23)cc1	PostGolgi ctrl 35
CN1CCc2c(c(N3CCCCC3)nc3n[nH]c(N)c23)C1	none
Clc1cccc(C2NCCc3[nH]cnc32)c1 (stereo unspecified)	PostGolgi ctrl 40
CCN(CCNc1ccc([N+](=O)[O-])c2cccnc12)S(=O)(=O)c1ccc(Cl)cc1	PostGolgi ctrl 35
CCC(=NCCO)c1c(O)n(C2CCCCC2)c(=O)[nH]c1=O	none
COCCOC(=O)C1=C(N)Oc2c(c(=O)oc3ccccc23)C1c1ccncc1 (stereo unspecified)	none
CC(C)Oc1cccc(NC(=O)c2cccn(Cc3ccc4c(c3)OC(F)(F)O4)c2=O)c1	none
CCCCCCn1c(O)c(C=NC2CCN(Cc3ccccc3)CC2)c(=O)[nH]c1=O	none
CCC(CO)Nc1ccc([N+](=O)[O-])c2cccnc12 (stereo unspecified)	none
Cc1ccc(S(=O)(=O)N2CCCC(C(=O)N3CCC4(CC3)OCCO4)C2)cc1 (stereo unspecified)	none
O=C(Nc1ccc(C(F)(F)F)cc1)c1cccn(Cc2ccc3c(c2)OC(F)(F)O3)c1=O	none
CCC(C)NC(=O)c1c(N)n(CCCOC)c2nc3ccccc3nc12 (stereo unspecified)	none
CCOC(=O)c1c(C)c(P(=S)(N2CCOCC2)N2CCOCC2)n(C)c1C	none
O=c1[nH]c(CN2CC=C(c3ccccc3)CC2)nc2cc(C(F)(F)F)ccc12	HIV Rev-RRE inh 45
O=C(Cn1ncc2c3ccccc3n(Cc3ccccc3F)c2c1=O)N1CCC2(CC1)OCCO2	PostGolgi yeast 55 (no result: PLK1 PBD inh, PLK1 kinase inh, EphB4 ephrin blk, HIV Rev-RRE inh)
O=C1Nc2ccccc2/C1=C/c1cnc[nH]1	PLK1 kinase inh 61
O=C1CN=C(c2ccccc2)c2ccccc2N1Cc1ccc(C(F)(F)F)cc1	PostGolgi ctrl 42
COCCNC(=O)c1c(N)n(Cc2ccco2)c2nc3ccccc3nc12	PostGolgi ctrl 51, HIV Rev-RRE inh 36
Cc1cc(C)n2nc(SC(C)C(=O)N3CCC4(CC3)OCCO4)nc2n1 (stereo unspecified)	none
O=C(CN1C(=O)CN=C(c2ccccc2Cl)c2cc(Cl)ccc21)NCc1ccco1	PostGolgi ctrl 31
COc1ccc(-n2c(O)c(C(C)=NCc3ccco3)c(=O)[nH]c2=O)cc1	PostGolgi ctrl 38
CC(C)(C)c1ccc(S(=O)(=O)N2CC3CC(C2)c2cccc(=O)n2C3)cc1 (stereo unspecified)	none
CCC(C)NC(=O)c1c(N)n(CC2CCCO2)c2nc3ccccc3nc12 (stereo unspecified)	PostGolgi ctrl 56 (no result: PLK1 PBD inh, PLK1 kinase inh, EphB4 ephrin blk, HIV Rev-RRE inh)
CC(=NCc1ccc(F)cc1)c1c(O)n(C)c(=O)n(C)c1=O	none
CCCC(C)C1C(C#N)=C(N)Oc2c1c(=O)oc1ccccc21 (stereo unspecified)	PostGolgi ctrl 36
CCOC(=O)c1[nH]c(C)c(C(=O)N2CCC3(CC2)OCCO3)c1C	none
CC1(C)C2([N+](=O)[O-])CNCC1([N+](=O)[O-])CNC2	none (no result: PostGolgi yeast, PostGolgi ctrl)
COc1ccc(C2=NCC(=O)N(CC(=O)NCc3ccco3)c3sc4c(c32)CCCC4)cc1	none
CCCCn1c(N)c(C(=O)NCCN2CCOCC2)c2nc3ccccc3nc21	none
O=C(Nc1ccccc1OC(=O)N1CCCCC1)N1CCCCC1	none
Cc1cccc(C)c1NC(=O)c1cccn(Cc2ccc3c(c2)OC(F)(F)O3)c1=O	PostGolgi ctrl 75
FC(F)(F)c1ccc2c(c1)NP(=S)(N1CCOCC1)c1nccn1-2 (stereo unspecified)	none (no result: PLK1 PBD inh, PLK1 kinase inh, EphB4 ephrin blk, HIV Rev-RRE inh)
CCOC(=O)c1c(N)n(CCN2CCCCC2)c2nc3ccccc3nc12	HIV Rev-RRE inh 38
N#Cc1ccccc1Cn1cc(C(=O)C2CC2)c2ccccc21	none
CCN1CCN(c2ncnc3ccc(Br)cc23)CC1	PostGolgi ctrl 32
C=CCNC(=O)c1c(N)n(Cc2ccco2)c2nc3ccccc3nc12	HIV Rev-RRE inh 50
O=c1[nH]c(=O)n(-c2ccc(F)cc2)c(O)c1C=Nc1ccccc1N1CCCC1	none
Cn1c(O)c(C(c2ccccn2)c2c(O)n(C)c(=S)[nH]c2=O)c(=O)[nH]c1=S	none
Cc1cc(N)n(C2CCN(C)CC2)n1	none
COCCCn1c(N)c(C(=O)OC(C)COC)c2nc3ccccc3nc21 (stereo unspecified)	none (no result: PLK1 PBD inh, PLK1 kinase inh, EphB4 ephrin blk, HIV Rev-RRE inh)
O=C(N/N=C1/CN2CCC1CC2)c1cc2ccccc2cc1O	none
Cc1ccc2c(c1)CC1(CN2C)C(=O)NC(=O)N(CCc2ccccc2)C1=O (stereo unspecified)	PostGolgi ctrl 37
CCC(=NCc1ccc2c(c1)OCO2)c1c(O)n(C2CCCCC2)c(=O)[nH]c1=O	PostGolgi ctrl 67
c1ccc(C2CC3CC4(CCCC4)N2O3)cc1 (stereo unspecified)	none
